Assay results published in ChEMBL document CHEMBL2176975, “Novel toll-like receptor 2 ligands for targeted pancreatic cancer imaging and immunotherapy” (J Med Chem, 2012).
pEC50, pKi: −log10 of the molar value. Non-standard residues stand in square brackets, D forms with d. Residues, ends and D or L forms follow the SMILES beside them. *: point of attachment. Propyl(2R-PamO,3-PamO) = CCCCCCCCCCCCCCCC(=O)OC[C@H](C*)OC(=O)CCCCCCCCCCCCCCC; X1 = CC(=O)NCCCOCCOCCOCCCNC(=O)COCC(=O)*; Palmitoyl = CCCCCCCCCCCCCCCC(=O)*

Tests used:
Toll-like receptor 2 [1] = biological target: T1, Toll-like receptor 2 (Homo sapiens, UniProt O60603); test: Agonist activity at human TLR2 expressed in HEK293 cells assessed as induction of NF-kappaB signaling after 24 hrs by luminescence based luciferase reporter gene assay relative to 1 ug/mL of SAA; assay type: functional, cell-based
T1 sequence (O60603 whole entry): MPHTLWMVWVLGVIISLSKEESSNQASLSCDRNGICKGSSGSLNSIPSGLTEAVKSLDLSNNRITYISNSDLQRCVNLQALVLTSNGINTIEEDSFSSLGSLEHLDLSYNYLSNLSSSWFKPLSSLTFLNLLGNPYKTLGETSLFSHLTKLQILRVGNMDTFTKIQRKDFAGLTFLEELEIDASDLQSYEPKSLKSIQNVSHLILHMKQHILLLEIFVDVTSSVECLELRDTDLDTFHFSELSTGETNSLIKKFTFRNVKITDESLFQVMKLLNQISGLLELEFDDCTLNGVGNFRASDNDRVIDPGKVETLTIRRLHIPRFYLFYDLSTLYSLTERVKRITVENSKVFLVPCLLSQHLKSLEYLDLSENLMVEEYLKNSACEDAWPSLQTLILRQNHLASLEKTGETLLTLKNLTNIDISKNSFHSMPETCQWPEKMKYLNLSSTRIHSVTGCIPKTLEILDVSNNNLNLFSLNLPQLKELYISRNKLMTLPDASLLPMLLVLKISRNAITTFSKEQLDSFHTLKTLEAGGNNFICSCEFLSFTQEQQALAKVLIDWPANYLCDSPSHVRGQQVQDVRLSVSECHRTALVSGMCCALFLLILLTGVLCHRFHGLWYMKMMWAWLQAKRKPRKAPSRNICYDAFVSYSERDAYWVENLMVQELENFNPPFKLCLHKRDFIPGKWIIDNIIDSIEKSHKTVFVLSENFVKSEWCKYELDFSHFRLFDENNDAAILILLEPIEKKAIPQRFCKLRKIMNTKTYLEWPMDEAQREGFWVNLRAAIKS
Method in brief: (§1)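 HEK-293/hTLR2 reporter cells transiently transfected with NF-κB-luciferase plasmid pNifty-Luc, stimulated 24 h with test compound at 1 μg/mL; luciferin-induced luminescence read. Fold enhancement taken versus serum amyloid A at 1 μg/mL or 10 μg/mL; n = 4.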

Toll-like receptor 2 [2] = biological target: T1, Toll-like receptor 2; test: Agonist activity at human TLR2 expressed in HEK293 cells assessed as induction of NF-kappaB signaling after 24 hrs by luminescence based luciferase reporter gene assay relative to 10 ug/mL of SAA; assay type: functional, cell-based; method in brief: as §1
Mus musculus [3] = species: Mus musculus; test: Immunomodulatory activity in Trp1455/9M peptide immunized C57BL/6 mouse assessed as Trp1455/9M specific CD8+ T cells in blood at 50 ug using Trp1455/9M/ H-2Db staining measured after 34 of immunization by FACS analysis; assay type: functional, T-cell
Method in brief: (§2)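 C57BL/6 mice, 6-8 weeks, immunized iv with 100 μg Trp1 455/9M peptide, 50 μg anti-CD40 antibody and 50 μg TLR2 agonist in 200 μL. Submandibular blood on days 7, 21, 34, red cells lysed, stained 40 min on ice with CD8a antibody, Trp1 455/9M/H-2Db tetramer and anti-MHC II; % tetramer-positive CD8+ cells by flow cytometry; three mice per group, mean and SD.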

Mus musculus [4] = species: Mus musculus; test: Toxicity in Trp1455/9M peptide immunized C57BL/6 mouse at 50 ug measured after 34 of immunization; assay type: organism-based; conditions: in vivo
Mus musculus [5] = species: Mus musculus; test: Immunomodulatory activity in Trp1455/9M peptide immunized C57BL/6 mouse assessed as Trp1455/9M specific CD8+ T cells in blood at 50 ug using Trp1455/9M/ H-2Db staining measured after 21 of immunization by FACS analysis; assay type: functional, T-cell; method in brief: as §2
Mus musculus [6] = species: Mus musculus; test: Immunomodulatory activity in Trp1455/9M peptide immunized C57BL/6 mouse assessed as Trp1455/9M specific CD8+ T cells in blood at 50 ug using Trp1455/9M/ H-2Db staining measured after 7 of immunization by FACS analysis; assay type: functional, T-cell
Method in brief: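 C57BL/6 mice, 6-8 weeks old, immunized i.v. (200 μL) with a mixture of 100 μg Trp1_455/9M peptide, 50 μg anti-CD40 antibody (FGK45.5) and 50 μg TLR2 agonist. Submandibular blood taken, red cells lysed with ammonium chloride, stained 40 min on ice with CD8a, Trp1_455/9M/H-2Db tetramer and anti-MHC class II. Tetramer+ % of CD8+ cells read by flow cytometry; three mice per group.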

Toll-like receptor 2 [7] = biological target: T1, Toll-like receptor 2; test: Agonist activity at human TLR2 expressed in HEK293 cells assessed as induction of NF-kappaB signaling after 24 hrs by luminescence based luciferase reporter gene assay; assay type: functional, cell-based
Toll-like receptor 2 [8] = biological target: T1, Toll-like receptor 2; test: Displacement of Eu-DTPA from human TLR2 expressed in HEK293 cells after 1 hr; assay type: cell-based
Method in brief: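 Live-cell europium TRF competition binding in HEK-293/hTLR2 (poly-D-lysine plates) or SU.86.86 cells grown 2 days to ~80% confluence. Unlabeled ligand 1 μM to 0.01 nM plus 90 nM Eu-DTPA-labeled tracer, 1 h at 37°C; three washes, enhancement solution 30 min at 37°C, read at 340 nm excitation/615 nm emission with time delay.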

Compound | fold change (FC) (Toll-like receptor 2 [1]) | fold change (FC) (Toll-like receptor 2 [2]) | Activity (Mus musculus [3]) [%] | Activity (Mus musculus [4]) | Activity (Mus musculus [5]) [%] | Activity (Mus musculus [6]) [%] | pEC50 (Toll-like receptor 2 [7]) | pKi (Toll-like receptor 2 [8])
CCCCCCCCCCCCCCCC(=O)OC[C@H](CSC[C@H](NC(=O)COCC(=O)NCCCOCCOCCOCCCNC(C)=O)C(=O)NCC(=O)N[C@@H](CO)C(=O)N[C@@H](CCC(N)=O)C(=O)N[C@@H](CC(N)=O)C(=O)N[C@@H](CC(C)C)C(=O)N[C@@H](C)C(=O)N[C@@H](CO)C(=O)N[C@@H](CC(C)C)C(=O)N[C@@H](CCC(=O)O)C(=O)N[C@@H](CCC(=O)O)C(N)=O)OC(=O)CCCCCCCCCCCCCCC (X1-C(Propyl(2R-PamO,3-PamO))GSQNLASLEE-NH2) | 13 | 4.8 |  |  |  |  |  | 
CCCCCCCCCCCCCCCC(=O)OC[C@H](CSC[C@H](N)C(=O)N[C@@H](CO)C(=O)N[C@@H](CCCCN)C(=O)N[C@@H](CCCCN)C(=O)N[C@@H](CCCCN)C(=O)N[C@@H](CCCCN)C(=O)O)OC(=O)CCCCCCCCCCCCCCC (H-C(Propyl(2R-PamO,3-PamO))SKKKK-OH) |  |  | 11.3 | Non-toxic | 18.4 | 56.6 | 8.43 | 
CCCCCCCCCCCCCCCC(=O)N[C@@H](CSC[C@@H](COC(=O)CCCCCCCCCCCCCCC)OC(=O)CCCCCCCCCCCCCCC)C(=O)N[C@@H](CO)C(=O)N[C@@H](CCCCN)C(=O)N[C@@H](CCCCN)C(=O)N[C@@H](CCCCN)C(=O)N[C@@H](CCCCN)C(=O)O (Palmitoyl-C(Propyl(2R-PamO,3-PamO))SKKKK-OH) |  |  | 10.2 | Non-toxic | 16.8 |  | 7.64 | 
CCCCCCCCCCCCCCCC(=O)OC[C@H](CSC[C@H](NC(=O)COCC(=O)NCCCOCCOCCOCCCNC(C)=O)C(=O)NCC(=O)N[C@H](CO)C(=O)NCCCOCCOCCOCCCNC(=O)COCC(N)=O)OC(=O)CCCCCCCCCCCCCCC | 14 | 5.2 | 6.63 | Non-toxic | 14.6 | 49.6 | 7.70 | 7.60
CCCCCCCCCCCCCCCC(=O)OC[C@H](CSC[C@H](NC(=O)COCC(=O)NCCCOCCOCCOCCCNC(C)=O)C(=O)N[C@H](CO)C(=O)N[C@H](CCCNC(=N)N)C(=O)N[C@H](Cc1ccccc1)C(=O)N[C@H](CC(=O)O)C(=O)N[C@H](CCC(=O)O)C(=O)N[C@H](CC(=O)O)C(=O)N[C@H](CC(=O)O)C(=O)N[C@H](CC(C)C)C(=O)N[C@H](CCC(=O)O)C(N)=O)OC(=O)CCCCCCCCCCCCCCC (X1-C(Propyl(2R-PamO,3-PamO))[dS][dR][dF][dD][dE][dD][dD][dL][dE]-NH2) | 11 | 4.2 |  |  |  |  |  | 
